GPR7 antag = antagonists of human GPR7 (neuropeptides B/W receptor 1); P48145; GPR7-expressing cells, fluorescence antagonist assay; inhibition, % at 4.4 µM; hit rate 1.1% among 290,000; AID 1861; in the data active means inhibition above about 16%, passing the limit was not always enough;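 further: cells stimulated with the agonist NPW; 0% = agonist with vehicle and 100% = vehicle without agonist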
EP2 modulator = EP2 receptor (human) modulation; P43116; EP2-expressing cells, cAMP HTRF FRET, PGE2 co-stimulation; induction, % at 25 µM; hit rate 0.83% among 260,000; AID 940;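 active means compounds whose cAMP rise, as percent of the full-agonist control response, exceeds 60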;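 further: rat C6 glioma line stably carrying human EP2 under a CMV promoter; the protocol text gives 20 µM as final concentration; 100% = response of wells given 1 µM PGE2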
OX1R antag-1 = antagonists of human orexin 1 receptor (OX1R); hit rate 1.8% among 330,000; O43613; inhibition, % at 6.6 µM; OX1R-expressing cells, FRET antagonist read-out; in the data active means inhibition mostly above about 38%, no sharp cut-off; inactive means mostly below about 40%;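 further: 0% = agonist challenge alone and 100% = reference antagonist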
Target sequence (O43613 whole entry, looked up): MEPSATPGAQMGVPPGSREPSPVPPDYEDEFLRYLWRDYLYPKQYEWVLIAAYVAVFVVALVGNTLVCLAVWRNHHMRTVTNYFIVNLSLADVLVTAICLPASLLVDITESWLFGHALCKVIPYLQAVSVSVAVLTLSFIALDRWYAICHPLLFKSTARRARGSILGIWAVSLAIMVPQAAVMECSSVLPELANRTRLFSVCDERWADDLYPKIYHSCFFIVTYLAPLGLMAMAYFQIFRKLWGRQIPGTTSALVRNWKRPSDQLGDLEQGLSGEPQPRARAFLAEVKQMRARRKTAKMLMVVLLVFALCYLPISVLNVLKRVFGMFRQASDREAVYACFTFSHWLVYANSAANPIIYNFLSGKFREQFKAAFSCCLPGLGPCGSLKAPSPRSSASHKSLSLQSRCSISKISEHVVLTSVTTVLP
OX1R antag-2 = blocks the human orexin 1 receptor; CHO/OX1R cells, Fluo-8 calcium fluorescence, orexin A; O43613; hit rate 0.43% among 330,000; inhibition, % at 5 µM;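 active means inhibition above its plate's threshold, mean inhibition of all tested compounds on the plate plus 3 SD, cut at about 37% in these data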;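 further: 0% = orexin A challenge wells and 100% = SB-334867-A antagonist wells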
EP2 antag = EP2 receptor (human) inhibition | inhibition, % at 25 µM | C6 glioma cells expressing human EP2, cAMP TR-FRET; cells stimulated with saturating PGE2 | AID 1422 | hit rate 0.52% among 260,000;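 active means percent inhibition above 40 after rounding to a whole number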;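 further: rat C6 glioma host cells with rolipram phosphodiesterase inhibitor present; the protocol text gives 20 µM as final concentration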
CHO parental Ca = signal in parental CHO cells, OX1R antagonist counter-screen. parental CHO-K1, ATP-induced calcium, Fluo-8 fluorescence. inhibition, % at 5.6 µM. hit rate 0.63% among 330,000;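 active means inhibition above that plate's mean sample inhibition plus 3 SD, cut at about 26% in these data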;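 further: 0% = ATP-challenged DMSO wells and 100% = DMSO wells without ATP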
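test system = CHO parental line | reagent = ATP stimulus | measured by = intracellular calcium via Fluo-8 no-wash fluorescent dye | control set = ATP and no-ATP DMSO wells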
* = called active by the depositor; / = no result shown. Rows were chosen to be rich in hits. Some 3.7% of all compounds tested hit in one or more screens of this group.

SMILES | GPR7 antag | EP2 modulator | OX1R antag-1 | OX1R antag-2 | EP2 antag | CHO parental Ca
C=CCn1c(SC)nnc1-c1cccc([N+](=O)[O-])c1 | -5 | 25 | 53* | -3 | 13 | -7
CCc1nc2ccc(C(=O)Nc3ccc4c(c3)OCO4)cc2nc1CC | 15 | -14 | 35* | -23 | 8 | -9
O=C(COC(=O)Cc1ccccc1F)Nc1ccccc1[N+](=O)[O-] | / | / | 14 | -2 | / | -8
CCN(CC)S(=O)(=O)c1cccc(C(=O)N/N=C/c2ccc([N+](=O)[O-])o2)c1 | -2 | -39 | 73* | -16 | 5 | -5
COc1cccc(/C=N/Nc2ccc(Cl)nn2)c1OC | / | / | 30 | -14 | / | 4
O=C(O)c1ccc([N+](=O)[O-])c(CS(=O)(=O)c2ccc(Cl)cc2)c1 | -8 | 35 | 22 | -10 | 6 | -6
Cc1ccc(CN(CCCn2ccnc2)Cc2cccn2-c2cccc(F)c2)o1 | / | 62* | / | / | 4 | /
C[N+](C)(C)CCN(Cc1cccs1)c1ccccn1 | / | 14 | / | / | 55* | /
c1ccc2sc(SCN(C3CCCCC3)C3CCCCC3)nc2c1 | / | 21 | / | / | 43* | /
CCC(Oc1ccccc1OC)C(=O)N1CC(=O)Nc2ccccc21 (centres undefined) | 7 | / | 17 | -11 | / | -14
COc1cc(/C=C2\Oc3cc(O)ccc3C2=O)ccc1O | / | 23 | 60* | 33 | 21 | 22
CCOC(=O)CSCC(=O)N1N=C(c2cccs2)CC1c1ccc(F)cc1 (centres undefined) | 5 | 25 | 13 | -25 | 5 | -10
COc1ccc(C2C(C#N)=C(C)NC3=C2C(=O)c2ccccc23)cc1 (centres undefined) | -16 | -8 | 21 | -11 | 49* | -1
Cc1ccc(OCc2nnc(SCC(=O)C(C)(C)C)n2Cc2ccco2)cc1 | 9 | 42 | 15 | -23 | 7 | -24
CCCNC(=O)c1[nH]c(C)c(C(=O)OCC)c1C | -8 | 4 | 7 | -23 | 11 | -7
Cc1occc1-c1nnc(SCC(=O)Nc2nc(C(C)(C)C)cs2)o1 | 2 | 17 | 25 | 13 | 2 | 36*
Cc1ccc(C(=O)NC2CCCN(c3ccc(C(F)(F)F)cn3)C2)cn1 (centres undefined) | 4 | / | 6 | -20 | / | -14
COc1cc(OC)cc(-c2nnc(SCC(=O)N3c4ccccc4Sc4ccccc43)o2)c1 | -16 | 61* | -2 | -6 | 13 | -10
O=C(Nc1ccc2c(c1)N(S(=O)(=O)c1cccs1)CCC2)c1c(F)cccc1Cl | / | / | 55* | 11 | / | -3
COc1cccc(NC(=O)Nc2ccc(C)c(Cl)c2)c1 | 18 | -61 | 50 | 38* | 6 | 90*
O=C(Cc1n[nH]c(=O)c2ccccc12)NCc1ccc(Cl)cc1 | -11 | 1 | 4 | -12 | 6 | -14
O=C(Cn1c(=O)oc2ccc(Cl)cc21)NC1CCCCC1 | 22 | / | 18 | -13 | / | -15
CCC(CC)C(=O)c1c[nH]c(C(=O)NC2CCCCCC2)c1 | 18 | / | 15 | -37 | / | -10
O=c1[nH]c(CSc2nnc3ccccn23)nc2ccccc12 | -17 | 33 | 9 | -18 | 10 | -10
O=C(Cc1ccccc1)Nc1cc(Cl)ccc1Sc1ccccc1 | -5 | 57 | 23 | -29 | 5 | -33
SMILES | GPR7 antag | EP2 modulator | OX1R antag-1 | OX1R antag-2 | EP2 antag | CHO parental Ca
CC1(C)C2CCC1(CS(=O)(=O)Nc1ccc(S(=O)(=O)N3CCCC3)cc1)C(=O)C2 (centres undefined) | 19* | -24 | 16 | 4 | 8 | 6
O=S(=O)(c1ccc(-n2cnnn2)cc1)N(C1CCCCC1)C1CCCCC1 | -7 | 64* | 12 | -15 | 5 | -17
COc1ccc(/C=C2/SC(=O)N(NS(=O)(=O)c3ccccc3)C2=S)cc1OC | -5 | 13 | 43* | -5 | 9 | -17
O=C(COC(=O)Cc1ccccc1F)NNC(=O)c1ccc([N+](=O)[O-])cc1 | / | / | 63* | -1 | / | -8
CCOc1ccccc1CNC(=O)c1cc2oc3ccccc3c2n1CC | 0 | -14 | 53* | -14 | 4 | -13
O=C(O)c1ccc(-n2nc(C(F)(F)F)c3c2-c2ccoc2CC3)cc1 | -5 | -14 | 22 | -1 | 8 | 2
CC(C)C(=O)Nc1ccc(-c2csc(-c3ccccc3)n2)cc1 | 0 | -17 | 18 | 13 | 5 | 41*
N#Cc1c(-c2ccccc2)cc(-c2ccccc2)nc1SCCC(=O)O | -2 | / | 74* | -16 | / | 8
COCc1nnc(NC(=O)c2cc(Cl)ccc2Cl)s1 | / | 22 | / | / | 7 | /
CC(=O)Oc1cc(O)c2c(c1)OC(c1ccc(OC(C)=O)c(OC(C)=O)c1)C(OC(C)=O)C2=O (centres undefined) | -7 | / | 5 | -27 | / | -7
COc1ccc(CN(C)C(=O)c2cc(-c3ccccc3)nc3ccc(C)cc23)c(OC)c1OC | 4 | / | 63* | 10 | / | -15
COc1ccccc1NC(=O)N1CCCC1C(=O)NCC1CCCO1 (centres undefined) | -11 | 35 | 14 | -8 | 5 | -3
CC(C)OC(=O)NCCOC(=O)Nc1ccc(Cl)c(Cl)c1 | 2 | -65 | 38 | 40 | 15 | 50*
CC1(C)CC(N2CCN(c3ccccc3)CC2)=CC(=[N+]2CCCC2)C1 | 6 | 9 | 8 | 21 | 11 | -13
COc1ccc(/C=C/c2nc(S(=O)(=O)c3ccccc3)c(N(C)C)o2)cc1 | 8 | / | 18 | 8 | / | 6
CN(CC(=O)Nc1c(Cl)cccc1Cl)C(=O)c1cccc(S(=O)(=O)NCc2ccccc2)c1 | / | / | 17 | -18 | / | -32
C=C(C)c1cc2c(ccc3ccc(=O)oc32)o1 | / | / | 75* | 38 | / | -20
Cc1ccc(Oc2ccc(S(=O)(=O)Nc3ccc(C(=O)O)cc3)cc2)cc1 | / | / | 6 | 25 | / | -2
COc1ccccc1N1CCN(C(=O)c2n[nH]c3ccccc23)CC1 | -5 | -78 | 8 | -9 | 11 | -4
COc1ccc(/C=C2\CCc3c2nc2ccccc2c3C(=O)O)cc1OC | -2 | -4 | 75* | 0 | 15 | 7
Cc1ccc(C)c(S(=O)(=O)N2CCCC2CNC(=O)C(=O)NCCc2ccco2)c1 (centres undefined) | / | / | 58* | 11 | / | -15
CC1(C)Cc2c(sc(NC(=O)COc3cccc4ccccc34)c2C#N)C(C)(C)N1 | -8 | -26 | 9 | 26 | 10 | 82*
Cc1onc(-c2ccccc2)c1C(=O)NCC(O)c1ccccc1 (centres undefined) | -10 | -5 | 10 | -20 | 9 | -10
COc1ccccc1-c1c(C#N)c(N)nc(OC)c1C#N | / | 41 | / | / | 9 | /
Cc1ccc(S(=O)(=O)n2ccc3c(OCCOCCNCc4ccc(F)cc4)cccc32)cc1 | 24 | / | -1 | 25 | / | 39*
CC(=O)NCCC(=O)Nc1ncc(S(=O)(=O)c2ccc([N+](=O)[O-])cc2)s1 | / | / | 66* | -16 | / | -7

Bioassay records deposited in PubChem by several laboratories.
